An excerpt weighted towards active compounds, which were near 1.8% of everything screened.
NPY-Y2 antag: antagonists of human neuropeptide Y receptor Y2; inhibition, % at 2.7 µM; hit rate 0.99% among 140,000; AID 793; NPY-Y2 expressing cells, antagonist mode
Target sequence (P49146 whole entry, looked up): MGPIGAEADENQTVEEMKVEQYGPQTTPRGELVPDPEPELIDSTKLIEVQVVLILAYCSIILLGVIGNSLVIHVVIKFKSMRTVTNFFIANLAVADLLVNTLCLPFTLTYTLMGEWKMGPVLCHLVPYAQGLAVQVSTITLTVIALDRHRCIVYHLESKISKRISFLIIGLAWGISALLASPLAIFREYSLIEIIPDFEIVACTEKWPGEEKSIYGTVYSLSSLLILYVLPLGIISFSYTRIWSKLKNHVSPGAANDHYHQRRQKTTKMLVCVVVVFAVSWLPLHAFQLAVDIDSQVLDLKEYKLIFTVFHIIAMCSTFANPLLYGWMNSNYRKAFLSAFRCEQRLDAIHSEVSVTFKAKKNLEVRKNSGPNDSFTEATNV
NPY Y1 blocker: NPY-Y1 (human) receptor antagonism; P25929; HEK293-CNG Y1 cells, membrane potential fluorescence; NPY at EC95, then isoproterenol; inhibition, % at 3.6 µM; hit rate 1% among 200,000;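 active = inhibition above the campaign mean inhibition of all tested compounds plus 3 SD, cut at about 20% in these data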
Target sequence (P25929 whole entry, looked up): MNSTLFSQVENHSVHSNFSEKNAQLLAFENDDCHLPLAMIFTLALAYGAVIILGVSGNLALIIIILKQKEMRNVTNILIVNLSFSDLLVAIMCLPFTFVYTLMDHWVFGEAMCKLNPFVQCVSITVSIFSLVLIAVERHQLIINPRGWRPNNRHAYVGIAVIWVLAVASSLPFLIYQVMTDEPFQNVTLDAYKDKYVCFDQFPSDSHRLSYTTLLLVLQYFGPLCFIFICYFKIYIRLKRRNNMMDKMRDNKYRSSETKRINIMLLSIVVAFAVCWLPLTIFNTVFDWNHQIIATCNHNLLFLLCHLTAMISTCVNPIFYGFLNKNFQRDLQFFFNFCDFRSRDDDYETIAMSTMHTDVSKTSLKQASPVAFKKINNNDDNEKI
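Test system: HEK293 cells co-expressing NPY Y1 receptor and cyclic-nucleotide gated channel; Also added: NPY (25 nM), isoproterenol (1 µM), Ro 20-1724 (25 µM); Compound dosing: one concentration, 3.6 µM, in 0.4% DMSO; Timing: dye 3 h, compound 60 min room temperature, stimulation 45 min; Technique: Membrane-potential fluorescent dye readout.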
NPY2 pot ag: potentiates or activates human NPY-Y2 receptor; P49146; cells expressing NPY-Y2, potentiator/agonist read-out; activation, % at 3.6 µM; hit rate 0.45% among 220,000; AID 1359; in the data active = activation above about 27%;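 also: cells stimulated with NPY near EC25 plus isoproterenol at EC100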
NPY-Y1 PAM-ag: potentiators or agonists of human neuropeptide Y receptor Y1; P25929; NPY-Y1 expressing cells, potentiator/agonist activation; activation, % at 3.6 µM; hit rate 0.37% among 220,000; in the data active = activation above about 33%, passing the limit was not always enough;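 also: cells stimulated with NPY at EC10 then isoproterenol at EC100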
NPY-Y1 ant conf: confirmation of human neuropeptide Y receptor Y1 antagonists | inhibition, % at 3.6 µM | HEK293-CNG NPY-Y1, membrane potential fluorescence, cAMP; NPY challenge against isoproterenol-raised cAMP | shares compounds with NPY Y1 blocker | hit rate 21% among 1,200 | AID 1254; in the data active = inhibition above about 20%
NPY2 antag ctr: antagonizes human NPY-Y2, counter-screen to NPY-Y1 antagonists; hit rate 28% among 1,200; shares compounds with NPY Y1 blocker; HEK293 NPY-Y2 CNG membrane potential fluorescence, antagonism; cells given NPY, then isoproterenol; inhibition, % at 3.6 µM
Of the large screens only hits and unclear results are named; the others gave an inactive call (follow-up assays come after a bar, where shown). Rule as the data show it, unless noted: active = inhibition above about 17%; inactive = the rest.

O=C(Cn1cc(C(F)(F)F)cc(Cl)c1=O)Nc1cc(Cl)cc(Cl)c1	none (no result: NPY-Y2 antag)
COc1ccc(CNCc2ccco2)cc1OCc1ccccc1	none
O=C(NC1CCCCC1)C(c1ccncc1)N(Cc1ccc2c(c1)OCO2)C(=O)C(F)(F)F (stereo not given)	NPY Y1 blocker 21 | NPY-Y1 ant conf inactive | NPY2 antag ctr inactive
CCC(c1nnnn1C(C)(C)C)N1CCN(c2cc(Cl)ccc2C)CC1 (stereo not given)	NPY Y1 blocker 24.7 | NPY-Y1 ant conf inactive | NPY2 antag ctr inactive
COc1cccc(CNC(=O)C(c2ccc(Cl)cc2)C(C)C)c1 (stereo not given)	NPY Y1 blocker 21 | NPY-Y1 ant conf inactive | NPY2 antag ctr inactive
O=C(CCCCn1c(=O)c2ccccc2n(Cc2ccccc2F)c1=O)NC1CCN(Cc2ccccc2)CC1	none (no result: NPY-Y2 antag)
N#CC(/C(=N/S(=O)(=O)c1cccs1)c1ccccc1)c1nc2ccccc2[nH]1 (stereo not given)	NPY Y1 blocker 23 | NPY-Y1 ant conf 21 | NPY2 antag ctr 26
Cc1ccccc1CSCCNC(=O)CSCc1ccc([N+](=O)[O-])cc1	NPY Y1 blocker 20 | NPY-Y1 ant conf inactive | NPY2 antag ctr inactive
CCCCC(=O)Nc1ccccc1N1CCN(c2ccccc2)CC1	NPY Y1 blocker 23.5 (no result: NPY-Y2 antag) | NPY-Y1 ant conf inactive | NPY2 antag ctr 29.6
N#Cc1nc(COc2ccc(Br)cc2)oc1NCCCn1ccnc1	NPY Y1 blocker 26 | NPY-Y1 ant conf inactive | NPY2 antag ctr inactive
Cn1c(=O)cc(OCC(=O)NCc2cccs2)c2ccccc21	none (no result: NPY-Y2 antag)
OC1CCCN(Cc2ccc3ccc4cccc5ccc2c3c45)C1 (stereo not given)	NPY Y1 blocker 24.7 | NPY-Y1 ant conf inactive | NPY2 antag ctr 17.3
COc1ccc(CC2(CO)CCN(Cc3cccc(OC)c3OC)CC2)cc1	none (no result: NPY-Y2 antag)
COc1ccccc1CCNC(=O)CSc1ccc(-c2ccco2)nn1	NPY Y1 blocker 22.0 (no result: NPY-Y2 antag) | NPY-Y1 ant conf inactive | NPY2 antag ctr inactive
O=C(Nc1ccc(CN2CCOCC2)cc1)c1ccc(-c2ccc(Br)cc2)o1	NPY Y1 blocker 31 | NPY-Y1 ant conf inactive | NPY2 antag ctr 21
c1cc2ccc3ccc(CN4CCOCC4)c4ccc(c1)c2c34	none
CC1CCN(C(=O)CSc2nc3ccccc3c(=O)n2Cc2ccc3c(c2)OCO3)CC1	NPY Y1 blocker 21 | NPY-Y1 ant conf inactive | NPY2 antag ctr inactive
COC(=O)c1cc(OC)c(OC)cc1NC(=O)c1oc2ccccc2c1C	none
CCOc1cc(Br)ccc1S(=O)(=O)N1CCC(C(N)=O)CC1	none
CC(C)NC(=O)NC(=O)COC(=O)c1cc[n+]([O-])cc1	none (no result: NPY-Y2 antag)
Cn1cc2cc(NC(N)=S)ccc2n1	none (no result: NPY-Y2 antag)
COCc1[nH]nc2c1C(c1cccc(OC)c1)C(C#N)=C(N)O2 (stereo not given)	none
N#CC(C#N)=C1C=CC=CN1/C(=C\c1ccco1)C(=O)c1ccc(-c2ccccc2)cc1	none
Cc1ccc2c(c1)NC(=O)C(CC(=O)NC1CCCCC1C)O2 (stereo not given)	none
c1ccc(C2=Nn3c(nnc3-c3n[nH]c4c3CCC4)SC2)cc1	none
Cc1ccc(C(=O)CSc2nnc(COc3cccc(C)c3)o2)cc1	NPY Y1 blocker 20.9 | NPY-Y1 ant conf inactive | NPY2 antag ctr inactive
O=C(NC1(C(F)(F)F)N=C(c2ccccc2)NC1=O)c1ccccc1 (stereo not given)	none
COc1cccc(Oc2cn[nH]c2-c2ccc(O)cc2O)c1	NPY Y1 blocker 153 | NPY-Y1 ant conf 61 | NPY2 antag ctr inactive
O=C(NN=C1CCCCC1)c1ccccc1OCc1ccc(F)cc1	NPY Y1 blocker 29.7 | NPY-Y1 ant conf inactive | NPY2 antag ctr inactive
CN(C)CCC1Sc2ccccc2Oc2ccccc21 (stereo not given)	NPY Y1 blocker 27 | NPY-Y1 ant conf inactive | NPY2 antag ctr inactive
CCC(C)(C)n1nnnc1C(c1cccnc1)N1CCN(c2cccc(C(F)(F)F)c2)CC1 (stereo not given)	NPY Y1 blocker 25.4 | NPY-Y1 ant conf inactive | NPY2 antag ctr inactive
COC(=O)C1=CN(Cc2ccc(OC)cc2)C=C(C(=O)OC)C1c1ccsc1	none (no result: NPY-Y2 antag)
CCOC(=O)CSc1nc(-c2ccccc2)nc2ccc(F)cc12	NPY Y1 blocker 23 | NPY-Y1 ant conf inactive | NPY2 antag ctr inactive
COc1c(C)cc(C(=O)C2CCCN(C(=O)/C=C/c3ccccn3)C2)cc1C (stereo not given)	none (no result: NPY-Y2 antag)
Cc1cc(C)c(C#N)c(SCc2[nH]nc3c2C(c2ccc(F)cc2)C(C#N)=C(N)O3)n1 (stereo not given)	NPY Y1 blocker 42 | NPY-Y1 ant conf 57 | NPY2 antag ctr 41
CCOC(=O)c1c(NC(C)=O)sc2c(OCC(O)CNC(C)(C)C)c(Br)ccc12 (stereo not given)	NPY Y1 blocker 122.2 (no result: NPY-Y2 antag) | NPY-Y1 ant conf 97.7 | NPY2 antag ctr 115.1
N=c1n(Cc2ccccc2Cl)c2ccccc2n1CC(O)c1ccco1 (stereo not given)	NPY Y1 blocker 28 (no result: NPY-Y2 antag) | NPY-Y1 ant conf inactive | NPY2 antag ctr 25
COC(=O)CSc1nc(-c2ccccc2)nc2ccc(F)cc12	none
O=C(O)CSc1nc(-c2ccccc2)nc2c1oc1ccccc12	NPY Y1 blocker 23.3 | NPY-Y1 ant conf inactive | NPY2 antag ctr inactive
CCOC(=O)c1c(C)[nH]c(C(=O)CSc2nccc(C)n2)c1C	none
Cc1ccc(N(CC(=O)N/N=C/c2ccc(OC3CSC3)cc2)S(=O)(=O)c2ccccc2)cc1	none
O=C(C1c2ccccc2C(=O)N2CCc3ccccc3C12)N1CCN(Cc2ccccc2)CC1 (stereo not given)	NPY Y1 blocker 22 | NPY-Y1 ant conf inactive | NPY2 antag ctr inactive
OC(c1cc(-c2ccc(Cl)cc2)nc2ccccc12)C1CCCCN1 (stereo not given)	none (no result: NPY-Y2 antag, NPY Y1 blocker)
CC(=O)NC1(c2ccccc2)CCN(c2cc(C)nc(-c3ccccc3)n2)CC1	NPY Y1 blocker 46 (no result: NPY-Y2 antag) | NPY-Y1 ant conf 34 | NPY2 antag ctr 46
Cc1ccc(Cl)cc1NC(=S)N(Cc1ccccc1)Cc1cccnc1	none (no result: NPY-Y2 antag)
Cc1ccc(C(=O)C[n+]2ccc(-c3nnc4n3CCC4)cc2)cc1	none
O=C(NCc1ccco1)c1ccccc1-c1nc(-c2ccc(F)cc2)no1	none (no result: NPY-Y2 antag, NPY Y1 blocker)
Cc1ccccc1CSc1ccc2nnc(-c3ccccn3)n2n1	none (no result: NPY-Y2 antag)
Cc1ccc(C(=O)c2c(NC(=O)c3ccccc3C)sc(C)c2C)cc1	NPY Y1 blocker 23 | NPY-Y1 ant conf inactive | NPY2 antag ctr 36
CC1CCC(N2CCNCC2)CC1 (stereo not given)	none (no result: NPY-Y2 antag)
CN1Cc2cc(C(=O)c3cc(Cl)cc(CSc4ncccn4)c3O)cnc2NC1=O	NPY Y1 blocker 21 | NPY-Y1 ant conf inactive | NPY2 antag ctr inactive
Cc1ccc(NC(=O)Nc2ncnc3nc[nH]c23)cc1	none (no result: NPY-Y2 antag, NPY Y1 blocker)
COc1ccccc1N1CCN(CC(=O)Nc2ccc(CN3CCCCC3)cc2)CC1	none
Cc1cccc(NC(=O)C2C3CCC4C(CCC32)C4(Cl)Cl)c1 (stereo not given)	NPY Y1 blocker 28 | NPY-Y1 ant conf inactive | NPY2 antag ctr inactive

Screening data deposited in PubChem by The Scripps Research Institute Molecular Screening Center.
